Results on two molecules are retold here after ChEMBL document CHEMBL4699492, “Discovery of Novel Pyrazolo[3,4-b] Pyridine Derivatives with Dual Activities of Vascular Remodeling Inhibition and Vasodilation for the Treatment of Pulmonary Arterial Hypertension” (J Med Chem, 2020).

Structures are written as SMILES. Calls of active or inactive are those of the source. The calls are words filed in the database; no cut-off is given here. Where only a bound is given, the exact number is not on record here.

What is called inhibition is the change of the read-out against control, counted positive when it falls. As a reminder, the IC50 is the concentration at which inhibition is half-maximal. Usually EC50 stands for the midpoint of the concentration-response curve. The Emax is the greatest response seen or fitted, relative to the assay's reference.

For assay [1], the target named is cGMP-specific 3',5'-cyclic phosphodiesterase (Homo sapiens) (UniProt O76074). The settings on record: dose 2.0 nM, time 15.0 min.
The nature of assay [2]: Antiproliferative activity against HLF1 cells assessed as reduction in TGFbeta-induced cell proliferation measured after 48 hrs by CCK8 assay. Format: functional, cell-based. The settings on record: Homo sapiens, HLF1, 48 h. An outline of the steps: (§1)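 HPASMCs grown in high-glucose D-MEM with 20% FBS and HLF1 in D-MEM/F-12 (1:1) with 10% FBS. Cells stimulated with TGF-β (10 ng/mL) at 37 °C, 5% CO2, then exposed to a concentration range for 48 h. CCK-8 added for 4 h and absorbance read at 490 nm. IC50 derived from the curves.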
(Formazan colour is commonly taken as a measure of viable cells.)

A short description of assay [3]: Antiproliferative activity against HPASMC assessed as reduction in TGFbeta-induced cell proliferation measured after 48 hrs by CCK8 assay. The assay is classed as functional, tissue-based. The settings on record: Homo sapiens, Pulmonary Artery Smooth Muscle Cells. An outline of the steps:
as §1

Assay [4] relates to Aorta. Put plainly: Vasodilating activity in Sprague-Dawley rat aortic rings assessed as reduction in phenylephrine-induced contractions. The assay is classed as functional, tissue-based. In outline: (§2)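 Thoracic aorta from male SD rats (250-280 g) anesthetized with chloral hydrate, cut into 4 mm rings. Rings held in Krebs-Henseleit at 37 °C gassed with 95% O2/5% CO2, under 2 g resting tension, equilibrated 60 min, and precontracted with 10^-7 M phenylephrine. Cumulative concentrations of 3×10^-9 to 10^-6 M (final) applied. Percent relaxation of the initial contraction taken at 1 µM, and EC50 derived.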

Assay [5] relates to Aorta. Kind of assay: Vasodilating activity in Sprague-Dawley rat aortic rings assessed as reduction in phenylephrine-induced contractions at 1 uM relative to control. Format: functional. An outline of the steps: as §2
The subject of assay [6] is Pulmonary Artery Smooth Muscle Cells. Kind of assay: Stimulation of sGC in HPASMC assessed as increase in intracellular cGMP level at 100 uM measured after 1 hr in absence of PDE5 inhibitor IBMX by cGMP-d2/europium cryptate reagent based HTRF assay relative to control. Format: tissue-based. The settings on record: Homo sapiens. In outline: (§3)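 HPASMCs were suspended at 100,000 cells/mL in PBS with 0.2% BSA, with or without 10 µM ODQ. Compounds were added as a 6-point, 10-fold dilution series; the top 2× stock was 200 µM. Incubation was 1 h at room temperature, in triplicate. cGMP-d2 in lysis buffer and europium cryptate were then added for 1 h before HTRF reading. Three independent experiments.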
(TR-FRET usually uses a lanthanide donor and a delayed reading to cut background.)

For assay [7] the test system is unchanged. Put plainly: Stimulation of sGC in HPASMC assessed as increase in intracellular cGMP level measured after 1 hr in absence of PDE5 inhibitor IBMX and presence of sGC inhibitor ODQ by cGMP-d2/europium cryptate reagent based HTRF assay. The settings on record: Homo sapiens, filed as activator. The assay is classed as tissue-based. An outline of the steps:
as §3

For assay [8] the test system is unchanged. Kind of assay: Stimulation of sGC in HPASMC assessed as increase in intracellular cGMP level measured after 1 hr in absence of PDE5 inhibitor IBMX and sGC inhibitor ODQ by cGMP-d2/europium cryptate reagent based HTRF assay. The assay is classed as tissue-based. To be noted: Homo sapiens, filed as activator. An outline of the steps:
as §3

The test system is the same in assay [9]. Put plainly: Stimulation of sGC in HPASMC assessed as increase in intracellular cGMP level at 100 uM measured after 1 hr in presence of PDE5 inhibitor IBMX by cGMP-d2/europium cryptate reagent based HTRF assay relative to control. Format: tissue-based. To be noted: Homo sapiens, filed as activator. In outline: as §3
Assay [10] has the same test system. Put plainly: Stimulation of sGC in HPASMC assessed as increase in intracellular cGMP level at 100 uM measured after 1 hr in presence of PDE5 inhibitor IBMX and sGC inhibitor ODQ by cGMP-d2/europium cryptate reagent based HTRF assay. Format: tissue-based. The settings on record: Homo sapiens. An outline of the steps: as §3
The next assay deals with HLF1. Kind of assay: Antiproliferative activity against HLF1 cells measured after 48 hrs under hypoxic condition by CCK8 assay. Format: functional, cell-based. To be noted: Homo sapiens. In outline:
(§4)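 HPASMCs were grown in high-glucose D-MEM with 20% FBS, and HLF1 in D-MEM/F-12 (1:1) with 10% FBS. Cells were seeded for exponential growth, then exposed to a range of compound concentrations for 48 h at 37 °C under hypoxia (1% O2, 5% CO2, 94% N2). CCK-8 was added for 4 h and absorbance read at 490 nm. IC50 came from dose-response curves averaged over three independent experiments.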

Assay [11] deals with Pulmonary Artery Smooth Muscle Cells. Put plainly: Antiproliferative activity against HPASMC measured after 48 hrs under hypoxic condition by CCK8 assay. The assay is classed as functional, tissue-based. To be noted: Homo sapiens. An outline of the steps:
as §4

A further assay is filed under the species Homo sapiens. Put plainly: Inhibition of CaMKKbeta phosphorylated recombinant human AMPK alpha1/beta1/gamma1 using 1-biotin as substrate incubated for 60 mins by HTRF assay. To be noted: time 1.0 hrs. An outline of the steps:
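Kinase reaction with 0.16 µM STK substrate 1-biotin, 0.8 mmol DTT, 4 mmol MgCl2, 4 µM ATP and compound, started by adding 1 ng/µl CaMKKβ-prephosphorylated AMPK (α1β1γ1). Ran 1 h at 37 °C, then Eu3+-cryptate STK antibody plus 57.5 nmol/L XL-665 for 1 h at room temperature. Activity read as the 665/620 ratio ×10000. Curves averaged from three independent experiments.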

The target of assay [12] is T1, AMP-activated protein kinase, AMPK (Homo sapiens) (UniProt P54646+O43741+P54619+Q9UGJ0+Q9Y478+Q13131+Q9UGI9). Put plainly: Inhibition of AMPK in TGFbeta-induced HPASMC assessed as reduction in cell migration measured after 24 hrs by wound healing assay. The assay is classed as tissue-based. To be noted: Pulmonary Artery Smooth Muscle Cells, dose microM 5-10, time 24.0 hrs. An outline of the steps:
(§5)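 Wound-healing assay. 5 × 10^4 cells were seeded per well and grown 24 h to near confluence. The monolayer was scratched with a pipette tip and washed with PBS. Cells were then kept in 1% FBS medium with TGF-β (10 ng/mL) or under hypoxia (1% O2, 5% CO2, 94% N2), alone or with compound. Migration ran 24 h at 37 °C, imaged at 0 and 24 h. Mean ± SD from three independent experiments.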

The target of assay [13] is T1, AMP-activated protein kinase, AMPK (Homo sapiens). Kind of assay: Inhibition of AMPK in hypoxia-induced HPASMC assessed as reduction in cell migration measured after 24 hrs by wound healing assay. Format: tissue-based. To be noted: Pulmonary Artery Smooth Muscle Cells, dose microM 5-10, time 24.0 hrs. In outline: as §5
The target is the same in assay [14]. Kind of assay: Inhibition of AMPK in TGFbeta-induced HLF1 cells assessed as reduction in cell migration measured after 24 hrs by wound healing assay. Format: cell-based. The settings on record: dose microM 5-10, time 24.0 hrs. In outline: as §5
The target is the same in assay [15]. Put plainly: Inhibition of AMPK in hypoxia-induced HLF1 cells assessed as reduction in cell migration measured after 24 hrs by wound healing assay. To be noted: dose microM 5-10, time 24.0 hrs. Format: cell-based. An outline of the steps:
as §5

Assay [16] deals with Rattus norvegicus. Kind of assay: Inhibition of vascular remodeling activity in Sprague-Dawley rat model of hypoxia-induced pulmonary artery hypertension assessed as right ventricular systolic pressure at 10 mg/kg, po administered daily for 2 weeks by catheter method (reference value: 26.2 mmHg). Format: functional.
For assay [17], the system named is Rattus norvegicus. Put plainly: Inhibition of vascular remodeling activity in Sprague-Dawley rat model of hypoxia-induced pulmonary artery hypertension assessed as weight ratio of right ventricle/left ventricle plus septum at 10 mg/kg, po administered daily for 2 weeks (reference value: 0.63). The assay is classed as functional.
The test system of assay [18] is Rattus norvegicus. Kind of assay: Inhibition of vascular remodeling activity in Sprague-Dawley rat model of hypoxia-induced pulmonary artery hypertension assessed as decrease in ratio of RV/tibial length at 10 mg/kg, po administered daily for 2 weeks. The assay is classed as functional, organism-based.
The test system of assay [19] is Rattus norvegicus. Kind of assay: Inhibition of vascular remodeling activity in Sprague-Dawley rat model of hypoxia-induced pulmonary artery hypertension assessed as increase in body weight at 10 mg/kg, po administered daily for 2 weeks. The assay is classed as functional, organism-based.
The subject of assay [20] is Rattus norvegicus. Kind of assay: Inhibition of vascular remodeling activity in Sprague-Dawley rat model of hypoxia-induced pulmonary artery hypertension assessed as reduction in pulmonary artery medial thickness at 10 mg/kg, po administered daily for 2 weeks by H and E staining based digital microscopic analysis. Format: functional, organism-based. In outline:
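Hypoxia model in male SD rats (10% O2, 4 weeks) with oral dosing at 10 mg/kg daily for 14 days in 0.5% CMC-Na. Paraffin-embedded lung tissue was cut into 5 µm sections and stained with H&E. Pulmonary artery medial thickness was quantified, n = 5/group.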

Assay [21] has as its system Rattus norvegicus. Kind of assay: Inhibition of vascular remodeling activity in Sprague-Dawley rat model of hypoxia-induced pulmonary artery hypertension assessed as reduction in alpha-SMA expression in lungs at 10 mg/kg, po administered daily for 2 weeks by Western blot analysis. The assay is classed as functional, organism-based. In outline:
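Lungs came from hypoxic SD rats (10% O2, 4 weeks) dosed orally at 10 mg/kg daily for 14 days. Tissue was homogenised in RIPA buffer with protease and phosphatase inhibitors. 30 µg of protein was run on 10% SDS-PAGE and transferred to PVDF. Blots were probed overnight at 4 °C with anti-α-SMA (1:1000) and anti-β-actin (1:2000) and detected by fluorescence.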
(In general: Immunoblotting shows a protein as a band on a membrane.)

`CCCc1nn(C)c2c(=O)[nH]c(-c3cc(S(=O)(=O)N4CCN(C)CC4)ccc3OCC)nc12` registered an inhibition in assay [1] of 54.9%.

In the case of `COC(=O)N(C)c1c(N)nc(-c2nn(Cc3ccccc3F)c3ncccc23)nc1N` [RIOCIGUAT], the IC50 in [2] and in assay [3] was more than 100 µM throughout. Also, the EC50 in the assay on Aorta [4] was found to be 0.18 µM. The Emax at 1 µM in the assay with Aorta [5] was 93.6%. The Activity in assay [6] came to 5%; in [9], 50%; in the assay on Rattus norvegicus [16], 22.3 mmHg. Besides, the outcome (in [7]; in assay [8]; in the assay with HLF1; in assay [11]) was Active. The outcome in [10] was inactive. Moreover, in the assay filed under Homo sapiens, the inhibition result was “inactive”. In addition, the inhibition entry in assay [12], in assay [13], in assay [14] and in [15] was “Dose-dependent effect” in each case. Besides, in the assay with Rattus norvegicus [17], the Ratio was 0.44. In addition, the inhibition result in the assay with Rattus norvegicus [18], with Rattus norvegicus [19], with Rattus norvegicus [20] and in the assay on Rattus norvegicus [21] was “Active” throughout.
